Measurements published in publication PMC8500343 (Pharmacology Research & Perspectives, 2021).
Where “and” joins values, the source holds several entries; their conditions need not be identical. Equal entries are not always repeated. Where two headings read alike, the source gives them in different places.

Tests used:
Bioequivalence part = assay type: in vivo, human (healthy adult subjects); conditions: for t 1/2 / AUC(0-t) / AUC(0-inf): mean (SD); for AUC(0-t): AUC0–last; for AUC(0-inf): AUC0–∞; for Geometric means ratio, AUC0–last / Geometric means ratio, AUC0–∞ / Geometric means ratio, C max: Group 1, FDC vs. free combination, Treatment A/B, fasted; for CVw (intrasubject coefficient of variation), AUC0–last / CVw (intrasubject coefficient of variation), AUC0–∞ / CVw (intrasubject coefficient of variation), C max: Group 1, Treatment A/B
Summary of the method: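 Single-centre, open-label, randomized two-period crossover in healthy adult men and women. Single oral doses were given after an overnight fast of at least 10 h: fixed-dose tablet (10/40 mg) versus 10 mg macitentan plus 40 mg Canadian-sourced tadalafil tablets. Plasma was sampled predose to 216 h and assayed by LC-MS/MS. Noncompartmental PK gave GMR 90% CIs against 80.00–125.00 limits and intrasubject CV.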

[1] = Stability in plasma samples; assay type: in vitro ADME, human
Food effect part = assay type: in vivo, human (healthy adult subjects); conditions: for Geometric means ratio, AUC0–last / Geometric means ratio, AUC0–∞ / Geometric means ratio, C max: Treatment C/D; for t 1/2 / AUC(0-t) / AUC(0-inf) / mean C max higher under fed (test) compared with fasted (reference) conditions: Group 2, FDC; for CVw (intrasubject coefficient of variation), AUC0–last / CVw (intrasubject coefficient of variation), AUC0–∞ / CVw (intrasubject coefficient of variation), C max: Group 2, Treatment C/D; for AUC(0-t): AUC0–last; for AUC(0-inf): AUC0–∞; for mean C max higher under fed (test) compared with fasted (reference) conditions: arithmetic means
Summary of the method: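 Healthy adults in a randomized two-way crossover, sequence C-D or D-C. Single oral fixed-dose tablet (10/40 mg) was given fed or fasted; both arms fasted overnight for at least 10 h. Fed dosing followed a high-fat, high-calorie breakfast per FDA guidance, eaten within 30 min. Plasma was sampled predose to 216 h and assayed by LC-MS/MS. Noncompartmental PK gave GMR 90% CIs against 80.00–125.00 limits.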

[2] = no reference given; cited from earlier work
[3] = cited from earlier work
[4] = Group 1, FDC, fasted (Treatment A)
[5] = Group 1, free combination, fasted (Treatment B)
[6] = both, human, plasma, oral, Group 1, FDC, fasted (Treatment A)
[7] = both, human, plasma, oral, Group 1, free combination, fasted (Treatment B)
[8] = fasted (Treatment D), mean (SD)
[9] = both, human, plasma, oral, fed (Treatment C), mean (SD)
[10] = both, human, plasma, oral, fasted (Treatment D), mean (SD)
[11] = in the presence of macitentan and metabolite

NS(=O)(=O)Nc1ncnc(OCCOc2ncc(Br)cn2)c1-c1ccc(Br)cc1 [Aprocitentan]
t 1/2 (Bioequivalence part; [4]): 50.7 (9.99) h
t 1/2 (Bioequivalence part; [5]): 49.4 (6.92) h
AUC(0-t) (Bioequivalence part; [6]): 20.9 µg·h/mL
AUC(0-t) (Bioequivalence part; [7]): 20.8 µg·h/mL
AUC(0-inf) (Bioequivalence part; [6]): 22.6 µg·h/mL
AUC(0-inf) (Bioequivalence part; [7]): 22.5 µg·h/mL
stability in plasma samples at room temperature ([1]; in the presence of tadalafil): at least 26 h
stability in plasma samples, freeze/thaw cycles ([1]; in the presence of tadalafil): 5 freeze/thaw cycles
C max (Food effect part; Group 2, FDC 10/40 mg, fasted (Treatment D), mean (SD)): 165 (29.3) ng/ml
90% CI of GMRs for all 3 PK parameters versus equivalence limits (Food effect part; Group 2, FDC fed vs. fasted): within the equivalence limits
Geometric means ratio, AUC0–last (Food effect part; Group 2, FDC fed vs. fasted): 104.50%
Geometric means ratio, AUC0–∞ (Food effect part; Group 2, FDC fed vs. fasted): 103.98%
Geometric means ratio, C max (Food effect part; Group 2, FDC fed vs. fasted): 107.25%
t 1/2 (Food effect part; [8]): 49.7 (7.63) h
t 1/2 (Food effect part; fed (Treatment C), mean (SD)): 49.4 (6.02) h
CVw (intrasubject coefficient of variation), AUC0–last (Food effect part): 7.2%
CVw (intrasubject coefficient of variation), AUC0–∞ (Food effect part): 7.0%
CVw (intrasubject coefficient of variation), C max (Food effect part): 7.4%
AUC(0-t) (Food effect part; [9]): 18.9 µg·h/mL
AUC(0-inf) (Food effect part; [10]): 19.5 µg·h/mL
AUC(0-inf) (Food effect part; [9]): 20.3 µg·h/mL

CCCNS(=O)(=O)Nc1ncnc(OCCOc2ncc(Br)cn2)c1-c1ccc(Br)cc1 [Macitentan]
Geometric means ratio, AUC0–last (Bioequivalence part): 100.96%
Geometric means ratio, AUC0–∞ (Bioequivalence part): 100.66%
Geometric means ratio, C max (Bioequivalence part): 101.49%
t 1/2 (Bioequivalence part; [4]): 13.9 (2.87) h
CVw (intrasubject coefficient of variation), AUC0–last (Bioequivalence part): 9.6%
CVw (intrasubject coefficient of variation), AUC0–∞ (Bioequivalence part): 9.5%
CVw (intrasubject coefficient of variation), C max (Bioequivalence part): 11.2%
Tmax (Bioequivalence part; Group 1, free combination, fasted (Treatment B), median (range)): 10.0 (3.55–12.0) h
Tmax (Bioequivalence part; both, human, plasma, oral): 10 h
half-life (Bioequivalence part; both, human, plasma, oral): 14.6 h
AUC(0-t) (Bioequivalence part; [6]): 5.85 µg·h/mL
AUC(0-t) (Bioequivalence part; [7]): 5.8 µg·h/mL
AUC(0-inf) (Bioequivalence part; [6]): 5.93 µg·h/mL
AUC(0-inf) (Bioequivalence part; [7]): 5.9 µg·h/mL
biopharmaceutical classification system (BCS) class [2]: 2
stability in plasma samples at room temperature ([1]; in the presence of tadalafil): at least 26 h
stability in plasma samples, freeze/thaw cycles ([1]; in the presence of tadalafil): 5 freeze/thaw cycles
90% CI for the GMR of C max versus equivalence limits (80.00% to 125.00%) (Food effect part; Group 2, FDC fed vs. fasted): outside the equivalence limits
C max geometric means ratio, test higher compared to reference (Food effect part; Group 2, FDC fed vs. fasted): 16.10%
Geometric means ratio, AUC0–last (Food effect part; Group 2, FDC fed vs. fasted): 102.32%
Geometric means ratio, AUC0–∞ (Food effect part; Group 2, FDC fed vs. fasted): 102.13%
Geometric means ratio, C max (Food effect part; Group 2, FDC fed vs. fasted): 116.10%
mean C max higher under fed (test) compared with fasted (reference) conditions (Food effect part): approximately 15.9%
t 1/2 (Food effect part; fed (Treatment C), mean (SD)): 14.1 (2.50) h
CVw (intrasubject coefficient of variation), AUC0–last (Food effect part): 6.6%
CVw (intrasubject coefficient of variation), AUC0–∞ (Food effect part): 6.4%
CVw (intrasubject coefficient of variation), C max (Food effect part): 12.4%
Tmax (Food effect part; both, human, plasma, oral): 10 h
half-life (Food effect part; both, human, plasma, oral): 15.5 h
AUC(0-t) (Food effect part; [10]): 6.22 µg·h/mL
AUC(0-t) (Food effect part; [9]): 6.43 µg·h/mL
AUC(0-inf) (Food effect part; [10]): 6.34 µg·h/mL
AUC(0-inf) (Food effect part; [9]): 6.54 µg·h/mL

CN1CC(=O)N2[C@H](c3ccc4c(c3)OCO4)c3[nH]c4ccccc4c3C[C@@H]2C1=O [Tadalafil]
geometric mean of tadalafil C max under fed conditions ([3]; tadalafil alone, fed): 0.586 µg/mL
C max ([3]; tadalafil in a fasted state, another study): 0.614 µg/mL
Geometric means ratio, AUC0–last (Bioequivalence part): 98.87%
Geometric means ratio, AUC0–∞ (Bioequivalence part): 98.82%
Geometric means ratio, C max (Bioequivalence part): 88.30%
t 1/2 (Bioequivalence part; [4]): 22.8 (7.76) h
CVw (intrasubject coefficient of variation), AUC0–last (Bioequivalence part): 11.3%
CVw (intrasubject coefficient of variation), AUC0–∞ (Bioequivalence part): 11.3%
CVw (intrasubject coefficient of variation), C max (Bioequivalence part): 16.1%
t 1/2 (Bioequivalence part; [5]): 22.7 (7.26) h
Tmax (Bioequivalence part; both, human, plasma, oral): 2.5 h
AUC(0-t) (Bioequivalence part; [6]): 20.6 µg·h/mL
AUC(0-t) (Bioequivalence part; [7]): 20.8 µg·h/mL
AUC(0-inf) (Bioequivalence part; [6]): 20.7 µg·h/mL
AUC(0-inf) (Bioequivalence part; [7]): 20.9 µg·h/mL
biopharmaceutical classification system (BCS) class [2]: 2
stability in plasma samples at room temperature [1, 11]: at least 24 h
stability in plasma samples at −20 and −70℃ [1, 11]: 127 days
stability in plasma samples, freeze/thaw cycles [1, 11]: 5 freeze/thaw cycles
intersubject variability in C max (Food effect part; FDC under fasting conditions): 34.0%
C max geometric means ratio, test higher compared to reference (Food effect part; Group 2, FDC fed vs. fasted): 45% and 44.97%
Geometric means ratio, AUC0–last (Food effect part; Group 2, FDC fed vs. fasted): 111.07%
Geometric means ratio, AUC0–∞ (Food effect part; Group 2, FDC fed vs. fasted): 111.04%
Geometric means ratio, C max (Food effect part; Group 2, FDC fed vs. fasted): 144.97%
mean C max higher under fed (test) compared with fasted (reference) conditions (Food effect part): approximately 42.5%
t 1/2 (Food effect part; [8]): 23.4 (6.64) h
CVw (intrasubject coefficient of variation), AUC0–last (Food effect part): 9.9%
CVw (intrasubject coefficient of variation), AUC0–∞ (Food effect part): 9.9%
CVw (intrasubject coefficient of variation), C max (Food effect part): 17.7%
Tmax (Food effect part; both, human, plasma, oral): 2.5 h
half-life (Food effect part; both, human, plasma, oral): 24.5 h
AUC(0-t) (Food effect part; [10]): 19.7 µg·h/mL
AUC(0-t) (Food effect part; [9]): 22.3 µg·h/mL
AUC(0-inf) (Food effect part; [10]): 19.9 µg·h/mL
AUC(0-inf) (Food effect part; [9]): 22.5 µg·h/mL
Cmax (Food effect part; both, human, plasma, oral, geometric mean of tadalafil C max under fed conditions, FDC formulation, fed): 0.666 µg/mL
ratio of geometric mean tadalafil C max, FDC formulation vs. tadalafil (Food effect part; fed conditions, 666 ng/ml vs. 586 ng/ml (ref 21)): 1.14
